Bioassay records from PubChem BioAssay.
Sampled rows, rich in hits. Any-hit rate of the full collection: about 2.2%.
697 NFkB inh: lowers PMA/ionomycin-induced NF-kB signal in 697 B cells; 697 B-cell NF-kB luciferase reporter, 16 h; 330,000 compounds, 0.33% hits; inhibition, % at 4 µM; in the data active = inhibition above about 35%
miR-122 sensor: blocks miR-122 activity in Huh7 sensor cells | activation (reporter increase), % at 12.5 µM | AID 602342 | Huh7 miR-122 Renilla luciferase sensor, 48 h; neutral wells = 0, positive control = 100 | 340,000 compounds, 0.3% hits;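 active = mean replicate activation score at least 90 and every replicate individually at or above 90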;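 also: higher luciferase means less miR-122 activity so hits act as miR-122 inhibitors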
NR2E3 ag-1: activates human NR2E3 receptor; Q9Y5X4; 360,000 compounds, 0.35% hits; AID 602229; CHO-S Gal4-NCOR/VP16-NR2E3 two-hybrid, luciferase; inhibition of corepressor binding, % at 3.98 µM;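 active = inhibition above the mean of all tested compounds plus 3 SD, cut at about 70% in these data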;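 also: 0% = DMSO with NR2E3 transfected cells and 100% = cells lacking NR2E3 construct; higher means lower luciferase signal from less NR2E3 corepressor binding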
Jurkat NFkB inh: lowers PMA/ionomycin-induced NF-kB signal in Jurkat cells; PMA/ionomycin-induced NF-kB luciferase reporter, luminescence; inhibition, % at 4 µM; 330,000 compounds, 0.53% hits; AID 435003; in the data active = inhibition above about 50%
NR2E3 ag-2: activates human photoreceptor nuclear receptor NR2E3 | AID 2300 | inhibition of corepressor binding, % at 4.78 µM | 320,000 compounds, 0.12% hits | Q9Y5X4 | GST-NR2E3/biotin-RetCOR TR-FRET, 1536-well;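 active = percent inhibition above the cutoff of mean plus 3 SD of all tested compounds, set per screening campaign, cut at about 20% in these data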;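 also: 0% = DMSO wells and 100% = biotin wells as full block of FRET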
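Material: NR2E3–RetCOR corepressor complex / Amount: 1.35 nM GST-NR2E3 / Medium: Tris pH 7.5 / Compound: single nominal compound dose of 4.8 µM / Incubation: 5 h at 4 °C / Technique: TR-FRET, Eu(K)-anti-GST donor, streptavidin-D2 acceptor, ex 340, em 617/671 nm / Read-out basis: percent loss of FRET ratio relative to control wells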
FGF22 binding: FGF22 (human) thermal shift binding | Q9HCT0 | recombinant FGF22 thermal shift, SYPRO orange fluorescence; percent of sucrose octasulfate shift, DMSO zero | 340,000 compounds, 1.5% hits | activity (Tm shift, normalised), % at 9.99 µM;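 active = mean Tm shift, scaled 0 neutral to 100 positive control, at about 1.3% or above, every replicate too, limit read from the data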
Target sequence (Q9HCT0 whole entry, looked up): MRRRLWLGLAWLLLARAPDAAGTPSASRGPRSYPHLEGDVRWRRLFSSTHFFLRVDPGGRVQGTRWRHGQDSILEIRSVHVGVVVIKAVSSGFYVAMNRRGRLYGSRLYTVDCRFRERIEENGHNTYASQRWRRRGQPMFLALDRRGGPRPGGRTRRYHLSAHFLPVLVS
NR2E3 ag conf: confirmation of human NR2E3 agonists | shares compounds with NR2E3 ag-1 | CHO-S mammalian two-hybrid NR2E3-NCOR, luciferase luminescence | inhibition, % at 3.98 µM | 2,300 compounds, 51% hits | AID 624378;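 active = average inhibition above a cutoff equal to the mean inhibition of all tested compounds plus one SD, cut at about 70% in these data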;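 also: 0% = DMSO in NR2E3 cells and 100% = DMSO in cells lacking NR2E3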
GAL4-VP16 luc: counter-screen for NR2E3 agonists: GAL4-VP16 reporter inhibitors; 2,300 compounds, 29% hits; shares compounds with NR2E3 ag-1; inhibition, % at 3.98 µM; CHO-S GAL4-VP16 luciferase reporter, luminescence;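 active = mean inhibition above a cutoff equal to the average over all tested compounds plus one standard deviation, cut at about 70% in these data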;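 also: luciferase from a UAS reporter driven by GAL4-VP16 transactivation; 0% = DMSO with VP16-transfected cells and 100% = DMSO with cells lacking VP16; higher means less reporter light so more repression of VP16 activity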
* marks the source's active call; other numbers are inactive results; · = not tested or not shown; [ ] = dose if it differs, or a comment.

SMILES	697 NFkB inh	miR-122 sensor	NR2E3 ag-1	Jurkat NFkB inh	NR2E3 ag-2	FGF22 binding	NR2E3 ag conf	GAL4-VP16 luc
N#CC(=C(O)CN1CCN(c2ccccc2F)CC1)c1nc(-c2ccccc2)cs1	·	·	57	·	·	0	37	43
Cc1cccc(CSC(Nc2ccc(F)cc2)=C(C#N)C#N)c1	-8	·	97*	8	0	·	98*	93*
Cc1cccn2c(=O)c(C=O)c(Cl)nc12	-19	·	11	-9	3	0	·	·
NC(=S)NN=C1c2ccccc2-c2ccccc21	-13	-6	72*	-8	4	0	-4	-11
Cc1cc(=O)[nH]c(SCc2cccc3ccccc23)n1	17	·	71*	3	-2	0	80*	57
CCCC#Cc1cnc2c(c1)C(=O)N([C@H](C)CO)C[C@H](C)[C@@H](CN(C)C(=O)C1CCOCC1)O2	·	-1[16.7 µM]	·	·	·	0	·	·
Cc1ccc(Cl)cc1N1CCN(C(=O)C2CCN(S(=O)(=O)c3cccnc3)CC2)CC1	-5	-8	52	6	0	·	53	40
O=C(NCc1ccc(F)cc1)[C@H]1[C@H](CO)[C@H]2Cn3c(cccc3=O)[C@@H]1N2	·	-1[16.7 µM]	·	·	·	0	·	·
Cc1ccc(C(=O)N2CCN3C(=O)c4ccccc4C23c2ccc(Cl)cc2)cc1 (centres undefined)	-8	-12	74*	24	2	·	44	15
C[C@H](CO)N1C[C@H](C)[C@@H](CN(C)CC2CCCC2)OCc2cnnn2CCCC1=O	·	-6[16.7 µM]	·	·	·	0	·	·
O=C(C1CCC1)N1CCc2cc(S(=O)(=O)NCCN3CCN(c4ccccc4F)CC3)ccc21	-23	4	61	-12	6	·	70	55
O=C(Nc1ccc(OC(F)(F)F)cc1)C1CCCN(S(=O)(=O)c2cccnc2)C1 (centres undefined)	8	4	49	-7	1	·	-19	-12
CC(C)NC(=O)N(C)C[C@H]1OCCCC[C@@H](C)Oc2ccc(NS(C)(=O)=O)cc2C(=O)N([C@H](C)CO)C[C@@H]1C	·	4[16.7 µM]	·	·	·	0	·	·
COc1ccc(C=NNC(=S)NC23CC4CC(CC(C4)C2)C3)cc1OC	·	·	64	·	·	0	2	12
O=C(/C=C1\SC(=O)NC1=O)Nc1ccc(C(=O)O)cc1	16	·	-13	-1	0	0	·	·
CC(=NNC(=S)N1CC2CCC(CC2)C1)c1ccccn1	·	·	87*	·	·	0	-37	-9
CCOC(=O)c1cc(C#N)c(SCC(N)=O)[nH]c1=O	12	2	10	6	2	0	·	·
COc1ccc(Br)cc1Cn1nnc(C(=O)Nc2ccc3c(c2)OCCO3)c1N	-16	·	56	10	1	0	65	12
CC[n+]1c(/C=C2\Sc3ccccc3N2C)ccc2cccc(C)c21	·	·	86*	·	·	0	100*	81*
Cc1ccc(S(=O)(=O)N2CCOCC2)cc1C(=O)Nc1ccc(N2CCCCCC2)cc1	-67	-12	69	2	·	0	50	47
COc1cccc(CNS(=O)(=O)c2ccc3c(c2)CC(C)N3C(=O)C2CC2)c1 (centres undefined)	-16	0	61	22	0	-1	56	36
O=C(C[C@@H]1C=C[C@H](NS(=O)(=O)c2ccc(F)cc2)[C@@H](CO)O1)NCCN1CCCCC1	·	·	·	·	·	0	·	·
Cc1ccc(NC(=O)c2ccccc2NS(=O)(=O)c2ccc(Cl)s2)cc1S(=O)(=O)N1CCOCC1	-30	·	90*	12	2	0	99*	78*
COc1ccc(S(=O)(=O)Nc2ccc3c(c2)CC(=O)N([C@H](C)CO)C[C@H](C)[C@@H](CN(C)S(=O)(=O)c2cn(C)cn2)O3)cc1	·	3[16.7 µM]	·	·	·	0	·	·
CC(=O)N1CCc2cc(S(=O)(=O)NC3CCCc4ccccc43)ccc21 (centres undefined)	-46	9	67	29	3	·	56	53
CC(=O)N1c2ccc(S(=O)(=O)N3CCC(C(=O)N4CCN(c5ccc(Cl)cc5)CC4)CC3)cc2CC1C (centres undefined)	7	-11	65	30	2	0	77*	68
